12 compounds from ChEMBL document CHEMBL3407415, “Synthesis and anticancer activities of ceritinib analogs modified in the terminal piperidine ring” (Eur J Med Chem, 2015) can be followed below.

Molecules are shown by their SMILES. Activity calls are given as the source filed them. The calls are words filed in the database; no cut-off is given here.

In data set [1] the test system is NCI-H2228. The data set is described as follows: Cytotoxicity against human NCI-H2228 cells assessed as cell viability after 72 hrs by MTS assay. Format: functional, cell-based. Particulars: NCI-H2228, 72 h. Put shortly:
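H2228 cells seeded and grown 24 h, then exposed in triplicate to a range of concentrations for 72 h at 37 °C, 5% CO₂. MTS (5 mg/mL solution) added for 4 h, medium removed, plates shaken, absorbance read at 570 nm. Inhibition computed against controls. IC50 = concentration giving 50% growth inhibition.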
For orientation: Formazan colour is commonly taken as a measure of viable cells.

Data set [2] concerns NCI-H2228. The data set is described as follows: Antitumor activity against human NCI-H2228 cells xenografted in Rowett nude rat assessed as tumor growth inhibition at 30 mg/kg/day, po administered for 14 days measured on day 15. Format: functional, organism-based. Put shortly:
(§1)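 RNU nude rats carrying H2228 tumours, randomized at mean tumour size 150 mm³ (n = 6 per group). Dosed by oral gavage, vehicle 0.5% MC/0.5% Tween 80, 10 μL/g body weight, daily for 14 days starting day 15 post-implant. Tumour volume = ab²/2. Rats killed after 14 days and tumours excised and weighed. Inhibition = (control mean tumour weight − treated mean)/control mean × 100%.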
In general terms: A xenograft is tissue or cells of one species grown in another, often human tumour cells in immunodeficient mice.

Another data set relates to Plasma. The data set is described as follows: Drug uptake in Sprague-Dawley rat plasma at 25 mg/kg, po measured over 24 hrs by HPLC analysis. The format is ADME, organism-based. Also noted: dose 25 mg/kg, route oral. The following applies: in vivo. An outline of the steps:
(§2)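 Male SD rats, 200–220 g, randomized into three groups (n = 4). Single oral gavage dose in 0.5% MC/0.5% Tween 80 at 10 μL/g. Plasma sampled at 0.5, 1, 3, 5, 8 and 24 h, deproteinized with ethyl acetate, vortexed and centrifuged at 4000 rpm for 5 min. Organic phase analysed for ceritinib by HPLC.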

The subject of data set [3] is Rattus norvegicus. The data set is described as follows: Toxicity in Rowett nude rat xenografted with human NCI-H2228 cells assessed as body weight reduction at 36.24 mg/kg/day, po administered for 14 days measured during compound treatment. Format: organism-based. Also noted: route oral. Particulars: in vivo, 336 h. An outline of the steps: (§3)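 H2228 xenograft-bearing RNU nude rats (n = 6 per group, mean starting tumour 150 mm³) given daily oral gavage in 0.5% MC/0.5% Tween 80, 10 μL/g, for 14 consecutive days. Body weight tracked regularly throughout dosing.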

For data set [4], the system named is NCI-H2228. The data set is described as follows: Antitumor activity against human NCI-H2228 cells xenografted in Rowett nude rat assessed as tumor growth inhibition at 36.24 mg/kg/day, po administered for 14 days measured on day 15. Format: functional, organism-based. Put shortly:
as §1

Data set [5] concerns Rattus norvegicus. The data set is described as follows: Prodrug conversion in Sprague-Dawley rat assessed as release of ceritinib in plasma at 36.24 mg/kg, po measured over 24 hrs by HPLC analysis. Also on record: dose 36.24 mg/kg, route oral. Particulars: in vivo. Format: ADME, organism-based. An outline of the steps: as §2
Data set [6] concerns Rattus norvegicus. The data set is described as follows: Prodrug conversion in Sprague-Dawley rat assessed as release of ceritinib in plasma at 38.28 mg/kg, po measured over 24 hrs by HPLC analysis. Format: ADME, organism-based. Also noted: dose 38.28 mg/kg, route oral. The following applies: in vivo. Put shortly: as §2
Data set [7] has as its system NCI-H2228. The data set is described as follows: Antitumor activity against human NCI-H2228 cells xenografted in Rowett nude rat assessed as tumor growth inhibition at 38.28 mg/kg/day, po administered for 14 days measured on day 15 relative to vehicle-treated control. The format is functional. The following applies: read-out: TGI. An outline of the steps:
as §1

The subject of data set [8] is Rattus norvegicus. The data set is described as follows: Toxicity in Rowett nude rat xenografted with human NCI-H2228 cells assessed as body weight reduction at 38.28 mg/kg/day, po administered for 14 days measured during compound treatment. The format is organism-based. Also noted: route oral. The following applies: in vivo, 336 h. Put shortly:
as §3

With `Cc1cc(Nc2ncc(Cl)c(Nc3ccccc3S(=O)(=O)C(C)C)n2)c(OC(C)C)cc1C1CCN(P(=O)(OCc2ccccc2)OCc2ccccc2)CC1`, the IC50 in the data set with NCI-H2228 [1] worked out at 2690 nM.

`Cc1cc(Nc2ncc(Cl)c(Nc3ccccc3S(=O)(=O)C(C)C)n2)c(OC(C)C)cc1C1CCNCC1` [CERITINIB]: the IC50 in the data set with NCI-H2228 [1] was 103 nM. In addition, the TGI result in the data set with NCI-H2228 [2] was “Active”. For the same compound, the Drug uptake result in the data set on Plasma is “Active”.

`Cc1cc(Nc2ncc(Cl)c(Nc3ccccc3S(=O)(=O)C(C)C)n2)c(OC(C)C)cc1C1CCN(P(=O)(O)OCc2ccccc2)CC1`: the half-inhibitory concentration (IC50) in the data set with NCI-H2228 [1] was found to be 57.4 nM.

With `CC(=O)OCOC(=O)N1CCC(c2cc(OC(C)C)c(Nc3ncc(Cl)c(Nc4ccccc4S(=O)(=O)C(C)C)n3)cc2C)CC1`, in the data set on NCI-H2228 [1], the IC50 was determined as 120 nM. Also, the Activity entry in the data set on Rattus norvegicus [3] was “Non-toxic”. In addition, in the data set on NCI-H2228 [4], the TGI entry was “inactive”. Moreover, the Drug metabolism result in the data set on Rattus norvegicus [5] was “metabolite_notdetected”.

`CCOP(=O)(OCC)N1CCC(c2cc(OC(C)C)c(Nc3ncc(Cl)c(Nc4ccccc4S(=O)(=O)C(C)C)n3)cc2C)CC1`: in the data set with NCI-H2228 [1], the half-inhibitory concentration (IC50) was 571 nM.

For the compound `Cc1cc(Nc2ncc(Cl)c(Nc3ccccc3S(=O)(=O)C(C)C)n2)c(OC(C)C)cc1C1CCN(P(=O)(Oc2ccccc2)Oc2ccccc2)CC1`, the 50% inhibitory concentration (IC50) with NCI-H2228 [1] amounted to 14400 nM.

In the case of `CCCCCOC(=O)N1CCC(c2cc(OC(C)C)c(Nc3ncc(Cl)c(Nc4ccccc4S(=O)(=O)C(C)C)n3)cc2C)CC1`, the IC50 with NCI-H2228 [1] worked out at 67200 nM.

Take `Cc1cc(Nc2ncc(Cl)c(Nc3ccccc3S(=O)(=O)C(C)C)n2)c(OC(C)C)cc1C1CCN(C(=O)OCOP(=O)(O)O)CC1`: in the data set with NCI-H2228 [1], the IC50 was determined as 24 nM. Also, in the data set with Rattus norvegicus [6], the Drug metabolism entry was “metabolite_notdetected”. The inhibition in vivo at 38.28 mg/kg/day in the data set on NCI-H2228 [7] stood at 80%. Also, the Activity entry in the data set on Rattus norvegicus [8] was “Non-toxic”.

With `COC(=O)N1CCC(c2cc(OC(C)C)c(Nc3ncc(Cl)c(Nc4ccccc4S(=O)(=O)C(C)C)n3)cc2C)CC1`, the IC50 with NCI-H2228 [1] was 1110 nM.

`CCC(C)OC(=O)N1CCC(c2cc(OC(C)C)c(Nc3ncc(Cl)c(Nc4ccccc4S(=O)(=O)C(C)C)n3)cc2C)CC1` (stereo not given): in the data set on NCI-H2228 [1], the IC50 was 7400 nM.

With `Cc1cc(Nc2ncc(Cl)c(Nc3ccccc3S(=O)(=O)C(C)C)n2)c(OC(C)C)cc1C1CCN(C(=O)OCOP(=O)(OCc2ccccc2)OCc2ccccc2)CC1`, the IC50 with NCI-H2228 [1] stood at 1040 nM.

Turning to `CCOC(=O)N1CCC(c2cc(OC(C)C)c(Nc3ncc(Cl)c(Nc4ccccc4S(=O)(=O)C(C)C)n3)cc2C)CC1`, the IC50 with NCI-H2228 [1] amounted to 1200 nM.

Broadly, the IC50 is the concentration needed to halve the response being measured.
